# Experimental data of several laboratories.
# Lines come from different studies, so protocols differ.
# Target: Death-associated protein kinase 1 (DAPK1, Homo sapiens, UniProt P53355)
SMILES,read-out,method,tested at,remaining binding [%]
CN(C)c1ncc(F)c(-c2cnn3ncccc23)n1,binding,,1 µM,100
c1ccc(N2CCN(Cc3nc4ccccc4[nH]3)CC2)nc1,binding,competition with immobilised ligand,1 µM,100
FC(F)(F)Oc1cccc(-c2cnc3ccc(-c4ccncc4)nn23)c1,cell-free assay,competition with immobilised ligand,5 µM,89
CC1CCCN1c1nccc(-c2cnn3ncccc23)n1 (stereo not drawn),binding,,1 µM,99
c1cncc(-c2cccc(Nc3nccc(NC4CCCCC4)n3)c2)c1,binding,competition with immobilised ligand,10 µM,90
O=C(NCCCN1CCOCC1)c1ccc(Nc2ncc(Cl)c(-c3ccc(Cl)s3)n2)cc1,binding,competition with immobilised ligand,1 µM,22
CN(CCCC(F)(F)F)c1nccc(-c2cnn3ncccc23)n1,binding,,1 µM,100
CS(=O)(=O)c1cc(C2(NC(=O)c3cncc4c3cnn4-c3ccc(F)cc3)CC2)ccn1,cell-free assay,competition with immobilised ligand,1 µM,83
C[C@@H](c1ccc(-n2cnc3c(N)ncnc32)cc1)N1CCc2nn(C)c(Cc3ccccc3)c2C1=O,binding,competition with immobilised ligand,0.1 µM,95
NS(=O)(=O)c1cc(NC(=O)C2(c3ccccc3Cl)CC2)ccc1Oc1cccc(Cl)c1,cell-free assay,competition with immobilised ligand,1 µM,98
COc1cnc(Nc2cccc(S(N)(=O)=O)c2)nc1N1CCN(c2ccccc2)CC1,binding,competition with immobilised ligand,1 µM,83
C[C@H]1CCN(c2nccc(-c3cnn4ncccc34)n2)C1,binding,,1 µM,71
O=C(NCC1CCOCC1)c1n[nH]cc1NC(=O)c1c(F)cccc1F,binding,competition with immobilised ligand,1 µM,96
Cc1cnn2ncc(-c3ccnc(N(C)C)n3)c2c1,binding,,1 µM,74
CCCOc1ccc([C@H]2[C@H](C(=O)O)[C@@H](c3ccc4c(c3)OCO4)CN2CC(=O)Nc2c(CC)cccc2CC)cc1,cell-free assay,competition with immobilised ligand,1 µM,90
C=CC(=O)N1CCC(C(=O)NCC(=O)N2CCN(c3nc(-c4cnc(N)nc4C(F)F)nc(N4CCOCC4)n3)CC2)CC1,binding,competition with immobilised ligand,1 µM,96
CNCc1ccccc1-c1csc([C@H](C)Nc2nc(C)nc3cc(OC)c(OC)cc23)c1,cell-free assay,competition with immobilised ligand,1 µM,100
O=C(c1ccc(Nc2nccc(-c3cc4ccccc4s3)n2)cc1)N1CCC(N2CCCC2)CC1,binding,competition with immobilised ligand,1 µM,13
C[C@H](c1ccc(F)cc1)N(Cc1cccc(C(=O)O)c1)C(=O)c1cnc2ccccc2c1,cell-free assay,competition with immobilised ligand,1 µM,97
c1cnn2ncc(-c3ccnc(N4CCC45COC5)n3)c2c1,binding,,1 µM,79
O=C(c1ccc(Nc2ncc(Cl)c(-c3ccc(Cl)s3)n2)cc1)N1CCC(N2CCCC2)CC1,binding,competition with immobilised ligand,1 µM,17
